Measured values: ChEMBL document CHEMBL1134576, “Discovery of potent antagonists of leukocyte function-associated antigen-1/intercellular adhesion molecule-1 interaction. 3. Amide (C-ring) structure-activity relationship and improvement of overall properties of arylthio cinnamides” (J Med Chem, 2001)
Converted amounts (≈) assume the structure as drawn. “And” between values parts separate entries of the source, which are not always exact repeats. Equal entries are not always repeated.

Tests used:
[1] = molecular target: Intercellular adhesion molecule (ICAM-1), Integrin alpha-L/beta-2 (Homo sapiens, UniProt P05107+P20701); test: Ability to antagonise the Leukocyte function-associated Antigen-1/ Intracellular Adhesion molecule-1 interaction (LFA-1/ICAM-1); format: functional
[2] = Percent oral bioavailability after po dose; format: ADME, organism-based; settings: eutheria, in vivo
[3] = Cmax value after po dose; format: ADME, organism-based; set-up: route oral; settings: in vivo
[4] = Half life period after iv dose in rat; format: ADME, organism-based; settings: in vivo
Outline: (§1)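 Rats (n = 4/group) received 5 mg/kg either iv as a slow jugular bolus or po by gavage. The terminal-phase rate constant gave t1/2 and AUC extrapolated to infinity. F compares oral with iv AUC.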

[5] = Clearance after iv dose in rat; settings: in vivo
JY = test: Inhibition of JY8 cell adhesion process (The assay was run with 1% fetal bovine serum); format: functional, cell-based; settings: Homo sapiens, JY-8
Outline: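 JY-8 cells […] in the presence of 1% fetal bovine serum. Six concentrations from 6.4 × 10^-9 to 2 × 10^-5 were run in duplicate. IC50 is the mean of repeat measurements, with the range given.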

[6] = Mean residence time after po dose in rat; format: ADME, organism-based; settings: in vivo; outline: as §1
[7] = Oral bioavailability in rat; format: ADME, organism-based; settings: in vivo; outline: as §1
Rattus norvegicus [8] = test: Cmax value after po dose in rat; format: ADME, organism-based; set-up: route oral; settings: in vivo; outline: as §1
Rattus norvegicus [9] = test: heart rate in a rat model of reperfusion after 5 min at 50 mg/kg dose; format: functional
Rattus norvegicus [10] = test: mean arterial pressure in a rat model of reperfusion after 180 min at 50 mg/kg dose; format: functional, Artery
Rattus norvegicus [11] = test: heart rate pressure in a rat model of reperfusion after 60 min at 3 mg/kg dose; format: functional
Rattus norvegicus [12] = test: Half life period after intravenous dose in rat; format: ADME, organism-based; settings: in vivo; outline: as §1
Rattus norvegicus [13] = test: mean arterial pressure in a rat model of ischemia after 15 min at 3 mg/kg dose; format: functional, Artery
Rattus norvegicus [14] = test: mean arterial pressure in a rat model of reperfusion after 60 min at 50 mg/kg dose; format: functional, Artery
Rattus norvegicus [15] = test: rate pressure product in a rat model of reperfusion after 180 min at 3 mg/kg dose; format: functional
Rattus norvegicus [16] = test: rate pressure product in a rat model of reperfusion after 5 min at 3 mg/kg dose; format: functional
Rattus norvegicus [17] = test: heart rate in a rat model of ischemia after 15 min at 50 mg/kg dose; format: functional
Rattus norvegicus [18] = test: heart rate in a rat model of ischemia after 15 min at 3 mg/kg dose; format: functional
Rattus norvegicus [19] = test: rate pressure product in a rat model of reperfusion after 60 min at 3 mg/kg dose; format: functional
Rattus norvegicus [20] = test: rate pressure product in a rat model of ischemia immediately prior to the occlusion at 50 mg/kg dose; format: functional
Rattus norvegicus [21] = test: heart rate in a rat model of ischemia immediately prior to the occlusion at 3 mg/kg dose; format: functional
Rattus norvegicus [22] = test: rate pressure product in a rat model of ischemia immediately prior to the occlusion at 3 mg/kg dose; format: functional
Rattus norvegicus [23] = test: rate pressure product in a rat model of reperfusion after 180 min at 50 mg/kg dose; format: functional
Rattus norvegicus [24] = test: rate pressure product in a rat model of ischemia after 15 min at 50 mg/kg dose; format: functional
Rattus norvegicus [25] = test: heart rate in a rat model of ischemia immediately prior to the occlusion at 50 mg/kg dose; format: functional
Rattus norvegicus [26] = test: heart rate in a rat model of reperfusion after 180 min at 50 mg/kg dose
Rattus norvegicus [27] = test: rate pressure product in a rat model of reperfusion after 120 min at 50 mg/kg dose; format: functional
Rattus norvegicus [28] = test: rate pressure product in a rat model of reperfusion after 120 min at 3 mg/kg dose; format: functional
Rattus norvegicus [29] = test: heart rate pressure in a rat model of reperfusion after 180 min at 3 mg/kg dose; format: functional
Rattus norvegicus [30] = test: mean arterial pressure in a rat model of reperfusion after 5 min at 50 mg/kg dose; format: functional, Artery
Rattus norvegicus [31] = test: heart rate in a rat model of reperfusion after 120 min at 50 mg/kg dose
Rattus norvegicus [32] = test: mean arterial pressure in a rat model of ischemia after 15 min at 50 mg/kg dose; format: functional, Artery
Rattus norvegicus [33] = test: heart rate pressure in a rat model of reperfusion after 120 min at 3 mg/kg dose; format: functional
Rattus norvegicus [34] = test: mean arterial pressure in a rat model of reperfusion after 60 min at 3 mg/kg dose; format: functional, Artery
Rattus norvegicus [35] = test: mean arterial pressure in a rat model of reperfusion after 5 min at 3 mg/kg dose; format: functional, Artery
Rattus norvegicus [36] = test: mean arterial pressure in a rat model of reperfusion after 180 min at 3 mg/kg dose; format: functional, Artery
Canis familiaris [37] = test: Mean residence time after po dose in dog; settings: in vivo
Rattus norvegicus [38] = test: rate pressure product in a rat model of reperfusion after 60 min at 50 mg/kg dose; format: functional
Canis familiaris [39] = test: Cmax value after po dose in dog; settings: in vivo
Rattus norvegicus [40] = test: rate pressure product in a rat model of reperfusion after 5 min at 50 mg/kg dose; format: functional
Rattus norvegicus [41] = test: mean arterial pressure in a rat model of ischemia immediately prior to the occlusion at 50 mg/kg dose; format: functional, Artery
Rattus norvegicus [42] = test: mean arterial pressure in a rat model of reperfusion after 120 min at 3 mg/kg dose; format: functional, Artery
Rattus norvegicus [43] = test: heart rate pressure in a rat model of reperfusion after 5 min at 3 mg/kg dose; format: functional
Rattus norvegicus [44] = test: rate pressure product in a rat model of ischemia after 15 min at 3 mg/kg dose; format: functional
Rattus norvegicus [45] = test: mean arterial pressure in a rat model of ischemia immediately prior to the occlusion at 3 mg/kg dose; format: functional, Artery
Rattus norvegicus [46] = test: mean arterial pressure in a rat model of reperfusion after 120 min at 50 mg/kg dose; format: functional, Artery
[47] = Clearance after intravenous dose in rat; settings: in vivo, CL
Rattus norvegicus [48] = test: Clearance after intravenous dose in rat; settings: in vivo
Rattus norvegicus [49] = test: heart rate in a rat model of reperfusion after 60 min at 50 mg/kg dose; format: functional

Sequence of Intercellular adhesion molecule (ICAM-1), Integrin alpha-L/beta-2 (P20701 whole entry): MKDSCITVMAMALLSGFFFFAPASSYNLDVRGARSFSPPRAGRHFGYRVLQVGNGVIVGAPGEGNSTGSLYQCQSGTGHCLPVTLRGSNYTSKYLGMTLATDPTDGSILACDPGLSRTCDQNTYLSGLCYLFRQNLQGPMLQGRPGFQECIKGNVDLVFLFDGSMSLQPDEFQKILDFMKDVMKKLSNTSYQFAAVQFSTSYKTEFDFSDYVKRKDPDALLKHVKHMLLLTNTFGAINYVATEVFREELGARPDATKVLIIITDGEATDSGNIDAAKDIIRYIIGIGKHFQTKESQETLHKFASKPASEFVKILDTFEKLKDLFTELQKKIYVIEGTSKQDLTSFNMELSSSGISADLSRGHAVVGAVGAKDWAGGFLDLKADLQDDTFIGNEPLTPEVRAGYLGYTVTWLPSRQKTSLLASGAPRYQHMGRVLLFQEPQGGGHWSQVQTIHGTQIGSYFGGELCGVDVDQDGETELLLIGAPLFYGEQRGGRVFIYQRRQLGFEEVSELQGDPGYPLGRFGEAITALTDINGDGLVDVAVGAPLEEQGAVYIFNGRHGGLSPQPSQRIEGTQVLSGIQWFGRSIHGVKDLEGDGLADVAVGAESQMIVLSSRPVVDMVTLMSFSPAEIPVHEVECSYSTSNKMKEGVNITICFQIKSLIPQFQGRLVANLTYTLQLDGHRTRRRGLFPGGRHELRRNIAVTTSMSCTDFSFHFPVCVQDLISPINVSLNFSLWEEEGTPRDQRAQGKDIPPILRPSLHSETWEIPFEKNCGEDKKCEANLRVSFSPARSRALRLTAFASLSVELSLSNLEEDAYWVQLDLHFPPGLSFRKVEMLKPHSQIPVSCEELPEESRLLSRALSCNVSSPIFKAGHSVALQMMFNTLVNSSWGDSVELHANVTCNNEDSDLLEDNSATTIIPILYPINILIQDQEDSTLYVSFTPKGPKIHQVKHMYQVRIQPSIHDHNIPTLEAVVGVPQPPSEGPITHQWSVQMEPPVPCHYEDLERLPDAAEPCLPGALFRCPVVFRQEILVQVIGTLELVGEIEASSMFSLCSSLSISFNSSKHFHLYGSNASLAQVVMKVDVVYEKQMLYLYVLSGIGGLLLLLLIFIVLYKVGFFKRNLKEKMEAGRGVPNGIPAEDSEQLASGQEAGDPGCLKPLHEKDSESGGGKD
Sequence of Intercellular adhesion molecule (ICAM-1), Integrin alpha-L/beta-2 (P05362 whole entry, further chain): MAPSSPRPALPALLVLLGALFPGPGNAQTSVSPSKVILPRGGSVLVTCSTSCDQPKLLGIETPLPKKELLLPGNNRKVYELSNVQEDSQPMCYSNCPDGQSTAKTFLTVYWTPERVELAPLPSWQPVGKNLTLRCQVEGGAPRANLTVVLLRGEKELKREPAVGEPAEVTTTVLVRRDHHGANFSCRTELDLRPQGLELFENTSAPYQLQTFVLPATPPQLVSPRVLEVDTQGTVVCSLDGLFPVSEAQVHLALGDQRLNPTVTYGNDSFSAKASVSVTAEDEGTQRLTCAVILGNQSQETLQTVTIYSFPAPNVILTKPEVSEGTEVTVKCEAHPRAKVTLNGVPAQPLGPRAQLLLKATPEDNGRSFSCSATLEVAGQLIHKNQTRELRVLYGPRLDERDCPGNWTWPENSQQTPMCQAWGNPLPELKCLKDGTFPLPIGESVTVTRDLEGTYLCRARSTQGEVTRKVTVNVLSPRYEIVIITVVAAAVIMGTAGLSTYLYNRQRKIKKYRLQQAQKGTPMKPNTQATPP
Sequence of Intercellular adhesion molecule (ICAM-1), Integrin alpha-L/beta-2 (P05107 whole entry): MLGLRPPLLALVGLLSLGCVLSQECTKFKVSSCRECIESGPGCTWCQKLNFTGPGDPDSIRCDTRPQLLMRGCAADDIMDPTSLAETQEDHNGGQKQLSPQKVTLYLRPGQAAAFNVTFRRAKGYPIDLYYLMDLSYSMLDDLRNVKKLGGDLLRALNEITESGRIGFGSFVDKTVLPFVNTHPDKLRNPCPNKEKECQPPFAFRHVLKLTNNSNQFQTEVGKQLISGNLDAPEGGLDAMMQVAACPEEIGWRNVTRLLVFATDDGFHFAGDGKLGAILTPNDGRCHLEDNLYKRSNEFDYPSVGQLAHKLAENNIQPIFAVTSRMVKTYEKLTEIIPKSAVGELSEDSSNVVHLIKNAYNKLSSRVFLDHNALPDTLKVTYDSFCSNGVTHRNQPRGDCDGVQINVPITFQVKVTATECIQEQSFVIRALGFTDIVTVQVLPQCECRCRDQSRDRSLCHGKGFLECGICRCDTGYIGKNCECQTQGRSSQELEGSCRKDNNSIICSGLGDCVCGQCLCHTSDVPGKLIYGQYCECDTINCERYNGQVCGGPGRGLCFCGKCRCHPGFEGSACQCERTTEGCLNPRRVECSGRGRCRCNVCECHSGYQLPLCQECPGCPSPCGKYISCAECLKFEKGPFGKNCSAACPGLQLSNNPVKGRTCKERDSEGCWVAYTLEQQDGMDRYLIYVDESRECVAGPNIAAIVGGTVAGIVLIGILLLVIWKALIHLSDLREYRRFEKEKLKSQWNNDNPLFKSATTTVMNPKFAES

SMILES: CC(C)c1ccccc1Sc1ccc(/C=C/C(=O)N2CCC3(CC2)OCCO3)cc1[N+](=O)[O-]
- IC50 [1]: 55 nM

SMILES: CC(C)c1ccccc1Sc1ccc(/C=C/C(=O)N2CCC(S(=O)(=O)O)CC2)cc1[N+](=O)[O-]
- IC50 [1]: 90 nM

SMILES: CC(=O)N1CCN(C(=O)/C=C/c2ccc(Sc3ccccc3C(C)C)c([N+](=O)[O-])c2)CC1 [A-286982]
- Solubility (Water solubility): < 1 µg/mL
- bioavailability [2]: 0%
- Cmax [3]: 0 ug m l-1
- clearance (Clearance after iv dose): 45 mL/min/kg

SMILES: CC(=O)N1CCN(C(=O)/C=C/c2ccc(Sc3ccccc3C(C)C)c([N+](=O)[O-])c2)CC1C(=O)O (configuration not stated)
- IC50 [1]: 680 nM

SMILES: CC(C)c1ccccc1Sc1ccc(/C=C/C(=O)N2CCNC(C(=O)N(C)C)C2)cc1[N+](=O)[O-] (configuration not stated)
- IC50 [1]: 75 nM

SMILES: CC(C)c1ccccc1Sc1ccc(/C=C/C(=O)N2CC=CC2C(=O)O)cc1C(F)(F)F (configuration not stated)
- IC50 [1]: 130 nM

SMILES: O=C(O)C1CCN(C(=O)/C=C/c2ccc(Sc3ccc4c(c3)OCCO4)c(C(F)(F)F)c2)CC1
- half-life [4]: 3.9 h
- clearance [5]: 2 mL/min/kg
- IC50 [1]: 30 nM
- IC50 (JY): 150 nM
- MRT [6]: 6.7 h
- bioavailability [7]: 39%
- Cmax (Rattus norvegicus [8]): 2.8 ug m l-1

SMILES: COC(=O)C1CN(C(=O)/C=C/c2ccc(Sc3ccccc3C(C)C)c([N+](=O)[O-])c2)CCN1C (configuration not stated)
- IC50 [1]: 45 nM
- IC50 (JY): 110 nM

SMILES: CC(C)c1ccccc1Sc1ccc(/C=C/C(=O)N2CCOC(c3nnn[nH]3)C2)cc1[N+](=O)[O-] (configuration not stated)
- IC50 [1]: 20 nM
- IC50 (JY): 2 nM

SMILES: COC(=O)C1CN(C(=O)/C=C/c2ccc(Sc3ccccc3C(C)C)c([N+](=O)[O-])c2)CCN1 (configuration not stated)
- IC50 [1]: 60 nM
- IC50 (JY): 98 nM

SMILES: CC(C)c1ccccc1Sc1ccc(/C=C/C(=O)N2CCC(C(=O)O)CC2)cc1[N+](=O)[O-]
- half-life [4]: 1.15 h
- clearance [5]: 13.2 mL/min/kg
- IC50 [1]: 31 nM
- IC50 (JY): 165 nM
- MRT [6]: 3.5 h
- bioavailability [7]: 21%
- Cmax (Rattus norvegicus [8]): 0.5 ug m l-1

SMILES: COC(=O)N1CCN(C(=O)/C=C/c2ccc(Sc3ccccc3C(C)C)c([N+](=O)[O-])c2)C(C(=O)O)C1 (configuration not stated)
- IC50 [1]: 130 nM

SMILES: COC(=O)C1CNCCN1C(=O)/C=C/c1ccc(Sc2ccccc2C(C)C)c([N+](=O)[O-])c1 (configuration not stated)
- IC50 [1]: 340 nM

SMILES: O=C(O)C1CCCN(C(=O)/C=C/c2ccc(Sc3ccc4c(c3)OCCO4)c(C(F)(F)F)c2)C1 (configuration not stated)
- HR (Rattus norvegicus [9]): 382 beats min-1
- MAP (Rattus norvegicus [10]): 80 mmHg
- HR (Rattus norvegicus [11]): 382 beats min-1
- T1/2 (Rattus norvegicus [12]): 2.3 h and 5.7 h
- MAP (Rattus norvegicus [13]): 107 mmHg
- MAP (Rattus norvegicus [14]): 118 mmHg
- RPP (Rattus norvegicus [15]): 35100 mmHg beats min-1
- RPP (Rattus norvegicus [16]): 37500 mmHg beats min-1
- HR (Rattus norvegicus [17]): 400 beats min-1
- HR (Rattus norvegicus [18]): 391 beats min-1
- RPP (Rattus norvegicus [19]): 38100 mmHg beats min-1
- RPP (Rattus norvegicus [20]): 54000 mmHg beats min-1
- HR (Rattus norvegicus [21]): 393 beats min-1
- RPP (Rattus norvegicus [22]): 46400 mmHg beats min-1
- RPP (Rattus norvegicus [23]): 32000 mmHg beats min-1
- IC50 [1]: 25 nM
- RPP (Rattus norvegicus [24]): 42700 mmHg beats min-1
- HR (Rattus norvegicus [25]): 419 beats min-1
- IC50 (JY): 140 nM
- HR (Rattus norvegicus [26]): 399 beats min-1
- RPP (Rattus norvegicus [27]): 38100 mmHg beats min-1
- RPP (Rattus norvegicus [28]): 31800 mmHg beats min-1
- HR (Rattus norvegicus [29]): 376 beats min-1
- MAP (Rattus norvegicus [30]): 105 mmHg
- HR (Rattus norvegicus [31]): 397 beats min-1
- MAP (Rattus norvegicus [32]): 105 mmHg
- HR (Rattus norvegicus [33]): 371 beats min-1
- MAP (Rattus norvegicus [34]): 99 mmHg
- MAP (Rattus norvegicus [35]): 98 mmHg
- MAP (Rattus norvegicus [36]): 95 mmHg
- MRT (Canis familiaris [37]): 5.7 h
- RPP (Rattus norvegicus [38]): 46700 mmHg beats min-1
- Cmax (Canis familiaris [39]): 3700 ng/mL
- MRT [6]: 5 h
- RPP (Rattus norvegicus [40]): 40200 mmHg beats min-1
- MAP (Rattus norvegicus [41]): 128 mmHg
- MAP (Rattus norvegicus [42]): 85 mmHg
- HR (Rattus norvegicus [43]): 379 beats min-1
- F [7]: 29% and 55%
- RPP (Rattus norvegicus [44]): 41800 mmHg beats min-1
- MAP (Rattus norvegicus [45]): 118 mmHg
- Cmax (Rattus norvegicus [8]): 1.5 ug m l-1
- MAP (Rattus norvegicus [46]): 96 mmHg
- clearance [47]: 4.83 mL/min/kg
- clearance (Rattus norvegicus [48]): 5.67 mL/min/kg
- HR (Rattus norvegicus [49]): 396 beats min-1

SMILES: CC(C)c1ccccc1Sc1ccc(/C=C/C(=O)N2CCNC(CO)C2)cc1[N+](=O)[O-] (configuration not stated)
- half-life [4]: 1.9 h
- clearance [5]: 53.3 mL/min/kg
- Solubility (Water solubility): 5 µg/mL (≈ 11.3 µM)
- IC50 [1]: 280 nM
- bioavailability [7]: 0%
- Cmax (Rattus norvegicus [8]): 0 ug m l-1

SMILES: CC(C)c1ccccc1Sc1ccc(/C=C/C(=O)N2CCN(C(=O)c3ccncc3)CC2)cc1[N+](=O)[O-]
- IC50 [1]: 66 nM
- IC50 (JY): 20 nM

SMILES: CC(C)c1ccccc1Sc1ccc(/C=C/C(=O)N2CCCC(C(=O)O)C2)cc1[N+](=O)[O-] (configuration not stated)
- half-life [4]: 0.4 h
- clearance [5]: 35 mL/min/kg
- IC50 [1]: 30 nM
- IC50 (JY): 90 nM
- MRT [6]: 11.3 h
- bioavailability [7]: 19%
- Cmax (Rattus norvegicus [8]): 0.45 ug m l-1

SMILES: CC(C)c1ccccc1Sc1ccc(/C=C/C(=O)N2CCC(=O)CC2)cc1[N+](=O)[O-]
- IC50 [1]: 60 nM
- IC50 (JY): 240 nM

SMILES: CC(C)c1ccccc1Sc1ccc(/C=C/C(=O)N2CCN(C)CC2)cc1[N+](=O)[O-]
- IC50 [1]: 130 nM

SMILES: CC(C)c1ccccc1Sc1ccc(/C=C/C(=O)N2CCNCC2)cc1[N+](=O)[O-]
- IC50 [1]: 450 nM

SMILES: CNC(=O)N1CCN(C(=O)/C=C/c2ccc(Sc3ccccc3C(C)C)c([N+](=O)[O-])c2)CC1
- IC50 [1]: 25 nM
